Experimental data published in ChEMBL document CHEMBL4706580, “4-Amino-1,2,4-triazole-3-thione-derived Schiff bases as metallo-β-lactamase inhibitors” (Eur J Med Chem, 2020).
Calls of active or inactive are those of the source. No cut-off for these calls is given here.

How the values were obtained:
[1] = Inhibition of beta-lactamase NDM-1 (unknown origin) expressed in Escherichia coli LZ2310 assessed as potentiation of ceftazidime antibacterial activity by measuring ceftazidime induced diameter of inhibition zone at 40 uM incubated for 18 hrs by disk diffusion method (reference value: 15 mm)
In short: (§1)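 Efflux-deficient E. coli LZ2310 (NorE, MdfA, AcrA knocked out) carrying pLB-II with the cloned MBL gene. Mueller-Hinton, CLSI disk diffusion; antibiotic disks (30 µg cefoxitin for VIM-2, 10 µg ampicillin for VIM-4, 30 µg ceftazidime for NDM-1/IMP-1) loaded with inhibitor in DMSO (≤15 µL). Zone diameter after 18 h, 35 ± 1 °C; DMSO and 220 µg EDTA controls. Triplicate.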

[2] = Inhibition of beta-lactamase VIM2 (unknown origin) expressed in Escherichia coli BL21(DE3) using imipenem as substrate by measuring substrate hydrolysis by spectrophotometric analysis
In short: (§2)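 Purified enzyme (overproduced in E. coli BL21(DE3), pET-9a; ion-exchange and gel filtration), 1-70 nM final. Reporter substrate 150 μM imipenem, read at 300 nm, 30 °C, 50 mM HEPES pH 7.5. Single-point screen at 100 or 200 μM; Ki from v0/vi vs [I] (0.5–1,000 μM final) assuming competitive inhibition, or Dixon plot. Triplicate.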

[3] = Inhibition of beta-lactamase IMP-1 (unknown origin) expressed in Escherichia coli BL21(DE3) using imipenem as substrate by measuring substrate hydrolysis at 100 uM by spectrophotometric analysis; in short: as §2
[4] = Inhibition of beta-lactamase L1 (unknown origin) expressed in Escherichia coli BL21(DE3) using nitrocefin as substrate by measuring substrate hydrolysis preincubated for 30 mins by spectrophotometric analysis
In short: (§3)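 Enzyme 0.2–0.8 nM in 25 mM HEPES pH 7.5 with 50 μM ZnCl2 final, pre-incubated 30 min at 21 °C with inhibitor (100 μM screen). Nitrocefin 100 μM final, read at 482 nm, 30 °C. Residual activity vs three uninhibited samples; Ki (1–100 μM inhibitor) from Hanes linearization, competitive model. Triplicate.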

[5] = Inhibition of beta-lactamase NDM1 (unknown origin) expressed in Escherichia coli BL21(DE3) using cefotaxime/nitrocefin as substrate by measuring substrate hydrolysis at 100 uM by spectrophotometric analysis
[6] = Inhibition of beta-lactamase VIM-2 (unknown origin) expressed in Escherichia coli LZ2310 assessed as potentiation of cefoxitin antibacterial activity by measuring cefoxitin induced diameter of inhibition zone at 40 uM incubated for 18 hrs by disk diffusion method (reference value: 14 mm); in short: as §1
[7] = Inhibition of beta-lactamase VIM4 (unknown origin) expressed in Escherichia coli BL21(DE3) using imipenem as substrate by measuring substrate hydrolysis at 100 uM by spectrophotometric analysis; in short: as §2
[8] = Inhibition of beta-lactamase CphA (unknown origin) expressed in Escherichia coli BL21(DE3) using imipenem as substrate by measuring substrate hydrolysis at 100 uM by spectrophotometric analysis
In short: (§4)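 Enzyme 0.2–0.8 nM in 15 mM cacodylate pH 6.5, no added zinc, pre-incubated 30 min at 21 °C with inhibitor (100 μM screen). Imipenem substrate added from 10 mM stock; hydrolysis at 300 nm, 30 °C. Residual activity vs three uninhibited samples; Ki (1–100 μM inhibitor) by Hanes linearization, competitive model. Triplicate.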

[9] = Inhibition of beta-lactamase NDM1 (unknown origin) expressed in Escherichia coli BL21(DE3) using cefotaxime/nitrocefin as substrate by measuring substrate hydrolysis at 200 uM by spectrophotometric analysis
[10] = Inhibition of beta-lactamase IMP-1 (unknown origin) expressed in Escherichia coli BL21(DE3) using imipenem as substrate by measuring substrate hydrolysis by spectrophotometric analysis; in short: as §2
[11] = Inhibition of beta-lactamase VIM2 (unknown origin) expressed in Escherichia coli BL21(DE3) using imipenem as substrate by measuring substrate hydrolysis at 200 uM by spectrophotometric analysis; in short: as §2
[12] = Inhibition of beta-lactamase VIM-4 (unknown origin) expressed in Escherichia coli LZ2310 assessed as potentiation of ampicillin antibacterial activity by measuring ampicillin induced diameter of inhibition zone at 40 uM incubated for 18 hrs by disk diffusion method (reference value: 6 mm); in short: as §1
[13] = Inhibition of beta-lactamase VIM4 (unknown origin) expressed in Escherichia coli BL21(DE3) using imipenem as substrate by measuring substrate hydrolysis by spectrophotometric analysis; in short: as §2
[14] = Inhibition of beta-lactamase VIM2 (unknown origin) expressed in Escherichia coli BL21(DE3) using imipenem as substrate by measuring substrate hydrolysis at 100 uM by spectrophotometric analysis; in short: as §2
[15] = Inhibition of beta-lactamase CphA (unknown origin) expressed in Escherichia coli BL21(DE3) using imipenem as substrate by measuring substrate hydrolysis by spectrophotometric analysis; in short: as §4
[16] = Inhibition of beta-lactamase L1 (unknown origin) expressed in Escherichia coli BL21(DE3) using nitrocefin as substrate by measuring substrate hydrolysis at 100 uM preincubated for 30 mins by spectrophotometric analysis; in short: as §3
[17] = Inhibition of beta-lactamase NDM1 (unknown origin) expressed in Escherichia coli BL21(DE3) using cefotaxime/nitrocefin as substrate by measuring substrate hydrolysis by spectrophotometric analysis
In short: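 His-tagged enzyme from E. coli BL21(DE3) pET-15b, affinity-purified, 1-70 nM final. Reporter substrate 120 μM cefotaxime (260 nm) or 100 μM nitrocefin (482 nm), 30 °C, 50 mM HEPES pH 7.5. Inhibitor 0.5–1,000 μM final; competitive Ki from v0/vi vs [I] slope or Dixon plot. Triplicate.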

[18] = Inhibition of beta-lactamase VIM4 (unknown origin) expressed in Escherichia coli BL21(DE3) using imipenem as substrate by measuring substrate hydrolysis at 200 uM by spectrophotometric analysis; in short: as §2
[19] = Inhibition of beta-lactamase L1 (unknown origin) expressed in Escherichia coli BL21(DE3) using nitrocefin as substrate by measuring substrate hydrolysis at 200 uM preincubated for 30 mins by spectrophotometric analysis
[20] = Inhibition of beta-lactamase IMP-1 (unknown origin) expressed in Escherichia coli BL21(DE3) using imipenem as substrate by measuring substrate hydrolysis at 200 uM by spectrophotometric analysis; in short: as §2

## O=C(O)c1ccccc1/C=N/n1c(CCc2ccccc2)n[nH]c1=S
[1]
  inhibition zone (IZ): 15 mm
[2]
  Ki: 7 µM
[3]
  inhibition: 37%
[4]
  Ki: 4 µM
[5]
  inhibition: inactive
[6]
  inhibition zone (IZ): 14 mm
[7]
  inhibition: 56%
[8]
  inhibition: 50%
[9]
  inhibition: inactive

## S=c1[nH]nc(CCc2ccccc2)n1/N=C/c1ccc(OCc2ccccc2)cc1
[4]
  Ki: 32 µM
[10]
  Ki: 9 µM
[5]
  inhibition: 30%
[11]
  inhibition: inactive
[12]
  inhibition zone (IZ): 6 mm
[13]
  Ki: 2 µM
[14]
  inhibition: inactive
[15]
  Ki: 1 µM

## Cc1ccccc1-c1n[nH]c(=S)n1/N=C/c1cc(O)ccc1O
[2]
  Ki: 11 µM
[3]
  inhibition: 54%
[5]
  inhibition: 37%
[12]
  inhibition zone (IZ): 6 mm
[6]
  inhibition zone (IZ): 14 mm
[16]
  inhibition: 48%
[13]
  Ki: 1.6 µM
[8]
  inhibition: 54%

## O=C(O)c1ccccc1/C=N/n1c(-c2ccc(OCc3ccccc3)cc2)n[nH]c1=S
[1]
  inhibition zone (IZ): 15 mm
[2]
  Ki: 0.9 µM
[3]
  inhibition: 62%
[4]
  Ki: 0.4 µM
[6]
  inhibition zone (IZ): 14 mm
[13]
  Ki: 1 µM
[17]
  Ki: 2.8 µM

## Oc1ccc(/C=N/n2c(-c3ccc(OCc4ccccc4)cc3)n[nH]c2=S)c(O)c1
[3]
  inhibition: 62%
[18]
  inhibition: inactive
[19]
  inhibition: inactive
[5]
  inhibition: 42%
[11]
  inhibition: inactive
[7]
  inhibition: inactive
[16]
  inhibition: inactive
[14]
  inhibition: inactive

## S=c1[nH]nc(C(c2ccccc2)c2ccccc2)n1/N=C/c1ccc(OCc2ccccc2)cc1
[18]
  inhibition: inactive
[19]
  inhibition: inactive
[11]
  inhibition: inactive
[20]
  inhibition: 50%
[7]
  inhibition: inactive
[16]
  inhibition: inactive
[14]
  inhibition: inactive
[9]
  inhibition: 60%

## S=c1[nH]nc(-c2cccc(Cl)c2)n1/N=C/c1ccc(OCc2ccccc2)cc1
[1]
  inhibition zone (IZ): 15 mm
[3]
  inhibition: inactive
[11]
  inhibition: inactive
[20]
  inhibition: inactive
[7]
  inhibition: 35%
[16]
  inhibition: 60%
[14]
  inhibition: inactive
[17]
  Ki: 6.7 µM

## Cc1ccccc1-c1n[nH]c(=S)n1/N=C/c1ccc(F)cc1
[3]
  inhibition: 30%
[18]
  inhibition: inactive
[11]
  inhibition: inactive
[7]
  inhibition: inactive
[16]
  inhibition: 30%
[14]
  inhibition: inactive
[9]
  inhibition: 60%

## Cc1ccccc1-c1n[nH]c(=S)n1/N=C/c1cnc[nH]1
[3]
  inhibition: inactive
[18]
  inhibition: inactive
[19]
  inhibition: inactive
[5]
  inhibition: inactive
[11]
  inhibition: inactive
[20]
  inhibition: inactive
[7]
  inhibition: inactive
[16]
  inhibition: inactive
[14]
  inhibition: inactive
[8]
  inhibition: 36%
[9]
  inhibition: inactive

## S=c1[nH]nc(-c2ccc(OCc3ccccc3)cc2)n1/N=C/c1ccc(OCc2ccccc2)cc1
[10]
  Ki: 2.2 µM
[18]
  inhibition: inactive
[19]
  inhibition: inactive
[11]
  inhibition: inactive
[7]
  inhibition: inactive
[16]
  inhibition: inactive
[14]
  inhibition: inactive
[17]
  Ki: 3.2 µM

## S=c1[nH]nc(-c2cccc(Br)c2)n1/N=C/c1ccc(OCc2ccccc2)cc1
[3]
  inhibition: inactive
[18]
  inhibition: inactive
[5]
  inhibition: inactive
[11]
  inhibition: inactive
[20]
  inhibition: inactive
[7]
  inhibition: inactive
[16]
  inhibition: 15%
[14]
  inhibition: inactive
[9]
  inhibition: inactive

## O=C(O)c1ccccc1/C=N/n1c(CC(c2ccccc2)c2ccccc2)n[nH]c1=S
[1]
  inhibition zone (IZ): 15 mm
[2]
  Ki: 25.4 µM
[3]
  inhibition: inactive
[4]
  Ki: 2.4 µM
[20]
  inhibition: inactive
[13]
  Ki: 5.6 µM
[15]
  Ki: 15 µM
[17]
  Ki: 2.7 µM

## Oc1ccc(/C=N/n2c(-c3cccc(F)c3)n[nH]c2=S)c(O)c1
[1]
  inhibition zone (IZ): 15 mm
[3]
  inhibition: inactive
[11]
  inhibition: inactive
[20]
  inhibition: inactive
[16]
  inhibition: 25%
[13]
  Ki: 4 µM
[14]
  inhibition: inactive
[17]
  Ki: 11.7 µM

## O=C(O)c1ccccc1/C=N/n1c(COc2ccc3ccccc3c2)n[nH]c1=S
[1]
  inhibition zone (IZ): 15 mm
[2]
  Ki: 2 µM
[3]
  inhibition: 35%
[6]
  inhibition zone (IZ): 14 mm
[16]
  inhibition: 60%
[13]
  Ki: 3 µM
[8]
  inhibition: 42%
[17]
  Ki: 2.4 µM

## COc1cc(O)ccc1/C=N/n1c(-c2ccccc2C)n[nH]c1=S
[2]
  Ki: 10 µM
[3]
  inhibition: inactive
[4]
  Ki: 6 µM
[12]
  inhibition zone (IZ): 7 mm
[6]
  inhibition zone (IZ): 14 mm
[20]
  inhibition: inactive
[13]
  Ki: 2.4 µM
[15]
  Ki: 4 µM
[17]
  Ki: 120 µM

## Fc1cccc(-c2n[nH]c(=S)n2/N=C/c2ccc(OCc3ccccc3)cc2)c1
[3]
  inhibition: 60%
[18]
  inhibition: inactive
[19]
  inhibition: inactive
[5]
  inhibition: inactive
[11]
  inhibition: inactive
[7]
  inhibition: inactive
[16]
  inhibition: inactive
[14]
  inhibition: inactive
[9]
  inhibition: inactive

## O=C(O)c1ccccc1/C=N/n1c(-c2cc(O)ccc2O)n[nH]c1=S
[2]
  Ki: 0.6 µM
[3]
  inhibition: inactive
[4]
  Ki: 38 µM
[12]
  inhibition zone (IZ): 6 mm
[6]
  inhibition zone (IZ): 14 mm
[20]
  inhibition: inactive
[13]
  Ki: 0.2 µM
[15]
  Ki: 52 µM
[17]
  Ki: 79 µM

## O=C(O)c1ccccc1/C=N/n1c(-c2cccc(C(F)(F)F)c2)n[nH]c1=S
[1]
  inhibition zone (IZ): 15 mm
[11]
  inhibition: inactive
[20]
  inhibition: 50%
[16]
  inhibition: 40%
[13]
  Ki: 1.6 µM
[14]
  inhibition: inactive
[8]
  inhibition: 35%

## S=c1[nH]nc(Cc2ccccc2)n1/N=C/c1ccc(OCc2ccccc2)cc1
[3]
  inhibition: inactive
[18]
  inhibition: inactive
[5]
  inhibition: inactive
[11]
  inhibition: inactive
[20]
  inhibition: inactive
[7]
  inhibition: inactive
[16]
  inhibition: 31%
[14]
  inhibition: inactive
[15]
  Ki: 5.5 µM
[9]
  inhibition: inactive
